Experimental data reported in ChEMBL document CHEMBL4706563, “Triphenylethylene analogues: Design, synthesis and evaluation of antitumor activity and topoisomerase inhibitors” (Eur J Med Chem, 2020).
Activity calls are given as the source filed them. The calls are words filed in the database; no cut-off is given here.

Columns and labels:
Type in all cases: functional
[1] = Antiproliferative activity against human renal cancer cells; settings: Renal cancer cell line, read-out: LC50 (the source's name)
[2] = Antiproliferative activity against human colon cancer cells; settings: Colon cancer cell line
RPMI-8226 = experiment: Antiproliferative activity against human RPMI-8226 cells assessed as growth inhibition at 10 uM relative to control; settings: read-out: GI
Procedure, shortened: (§1)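 Single-dose screen run by the US National Cancer Institute across its 60-human tumour cell line panel. Each compound was tested at one concentration. Percent growth inhibition was recorded for each cell line.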

OVCAR-8 = experiment: Antiproliferative activity against human OVCAR-8 cells assessed as growth inhibition at 10 uM relative to control; settings: read-out: GI; procedure, shortened: as §1
ACHN = experiment: Antiproliferative activity against human ACHN cells assessed as growth inhibition at 10 uM relative to control; settings: read-out: GI; procedure, shortened: as §1
MDA-MB-231 = experiment: Antiproliferative activity against human MDA-MB-231 cells assessed as growth inhibition at 10 uM relative to control; settings: read-out: GI; procedure, shortened: as §1
HCC 2998 = experiment: Antiproliferative activity against human HCC 2998 cells assessed as growth inhibition at 10 uM relative to control; settings: read-out: GI; procedure, shortened: as §1
SF-295 = experiment: Antiproliferative activity against human SF-295 cells assessed as growth inhibition at 10 uM relative to control; settings: read-out: GI; procedure, shortened: as §1
M14 = experiment: Antiproliferative activity against human M14 cells assessed as growth inhibition at 10 uM relative to control; settings: read-out: GI; procedure, shortened: as §1
HOP-62 = experiment: Antiproliferative activity against human HOP-62 cells assessed as growth inhibition at 10 uM relative to control; settings: read-out: GI; procedure, shortened: as §1
HT-29 = experiment: Antiproliferative activity against human HT29 cells assessed as growth inhibition at 10 uM relative to control; settings: read-out: GI; procedure, shortened: as §1
Malme-3M = experiment: Antiproliferative activity against human Malme-3M cells assessed as growth inhibition at 10 uM relative to control; settings: read-out: GI; procedure, shortened: as §1
[3] = Antiproliferative activity against human ovarian cancer cells; settings: Ovarian cancer cell line
HCT-15 = experiment: Antiproliferative activity against human HCT-15 cells assessed as growth inhibition at 10 uM relative to control; settings: read-out: GI; procedure, shortened: as §1
LOX IMVI = experiment: Antiproliferative activity against human LOX IMVI cells assessed as growth inhibition at 10 uM relative to control; settings: read-out: GI; procedure, shortened: as §1
OVCAR-4 = experiment: Antiproliferative activity against human OVCAR-4 cells assessed as growth inhibition at 10 uM relative to control; settings: read-out: GI; procedure, shortened: as §1
SK-MEL-2 = experiment: Antiproliferative activity against human SK-MEL-2 cells assessed as growth inhibition at 10 uM relative to control; settings: read-out: GI; procedure, shortened: as §1
COLO 205 = experiment: Antiproliferative activity against human COLO 205 cells assessed as growth inhibition at 10 uM relative to control; settings: read-out: GI; procedure, shortened: as §1
K562 = experiment: Antiproliferative activity against human K562 cells assessed as growth inhibition at 10 uM relative to control; procedure, shortened: as §1
OVCAR-3 = experiment: Antiproliferative activity against human OVCAR-3 cells assessed as growth inhibition at 10 uM relative to control; settings: read-out: GI; procedure, shortened: as §1
SF-539 = experiment: Antiproliferative activity against human SF-539 cells assessed as growth inhibition at 10 uM relative to control; procedure, shortened: as §1
786-0 = experiment: Antiproliferative activity against human 786-0 cells assessed as growth inhibition at 10 uM relative to control; settings: read-out: GI; procedure, shortened: as §1
A549 = experiment: Antiproliferative activity against human A549 cells assessed as growth inhibition at 10 uM relative to control; settings: read-out: GI; procedure, shortened: as §1
SK-OV-3 = experiment: Antiproliferative activity against human SK-OV-3 cells assessed as growth inhibition at 10 uM relative to control; settings: read-out: GI
Procedure, shortened: (§2)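 NCI 60 human tumour cell line panel screen. Compounds tested at a single dose and growth inhibition (%) determined for each line.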

CCRF-CEM = experiment: Antiproliferative activity against human CCRF-CEM cells assessed as growth inhibition at 10 uM relative to control; settings: read-out: GI; procedure, shortened: as §1
IGROV-1 = experiment: Antiproliferative activity against human IGROV-1 cells assessed as growth inhibition at 10 uM relative to control; settings: read-out: GI; procedure, shortened: as §1
[4] = Antiproliferative activity against human Melanoma cells; settings: Melanoma cell line
UACC-257 = experiment: Antiproliferative activity against human UACC-257 cells assessed as growth inhibition at 10 uM relative to control; settings: read-out: GI; procedure, shortened: as §2
TK-10 = experiment: Antiproliferative activity against human TK-10 cells assessed as growth inhibition at 10 uM relative to control; settings: read-out: GI; procedure, shortened: as §2
SNB-75 = experiment: Antiproliferative activity against human SNB-75 cells assessed as growth inhibition at 10 uM relative to control; settings: read-out: GI; procedure, shortened: as §2
PC-3 = experiment: Antiproliferative activity against human PC-3 cells assessed as growth inhibition at 10 uM relative to control; settings: read-out: GI; procedure, shortened: as §1
NCI-H322M = experiment: Antiproliferative activity against human NCI-H322M cells assessed as growth inhibition at 10 uM relative to control; settings: read-out: GI; procedure, shortened: as §1
[5] = Antiproliferative activity against human prostate cancer cells; settings: Prostate tumor cell line
SW-620 = experiment: Antiproliferative activity against human SW-620 cells assessed as growth inhibition at 10 uM relative to control; settings: read-out: GI; procedure, shortened: as §2
HCT-116 = experiment: Antiproliferative activity against human HCT-116 cells assessed as growth inhibition at 10 uM relative to control; settings: read-out: GI; procedure, shortened: as §1
NCI-H226 = experiment: Antiproliferative activity against human NCI-H226 cells assessed as growth inhibition at 10 uM relative to control; settings: read-out: GI; procedure, shortened: as §1
NCI-H522 = experiment: Antiproliferative activity against human NCI-H522 cells assessed as growth inhibition at 10 uM relative to control; settings: read-out: GI; procedure, shortened: as §1
UO-31 = experiment: Antiproliferative activity against human UO-31 cells assessed as growth inhibition at 10 uM relative to control; settings: read-out: GI; procedure, shortened: as §2
MDA-MB-435 = experiment: Antiproliferative activity against human MDA-MB-435 cells assessed as growth inhibition at 10 uM relative to control; settings: read-out: GI; procedure, shortened: as §1
SR = experiment: Antiproliferative activity against human SR cells assessed as growth inhibition at 10 uM relative to control; settings: read-out: GI; procedure, shortened: as §2
BT-549 = experiment: Antiproliferative activity against human BT-549 cells assessed as growth inhibition at 10 uM relative to control; settings: read-out: GI; procedure, shortened: as §1
NCI-H460 = experiment: Antiproliferative activity against human NCI-H460 cells assessed as growth inhibition at 10 uM relative to control; settings: read-out: GI; procedure, shortened: as §1
HL-60(TB) = experiment: Antiproliferative activity against human HL-60(TB) cells assessed as growth inhibition at 10 uM relative to control; settings: read-out: GI
UACC-62 = experiment: Antiproliferative activity against human UACC-62 cells assessed as growth inhibition at 10 uM relative to control; procedure, shortened: as §2
A498 = experiment: Antiproliferative activity against human A498 cells assessed as growth inhibition at 10 uM relative to control; settings: read-out: GI; procedure, shortened: as §1
SN12C = experiment: Antiproliferative activity against human SN12C cells assessed as growth inhibition at 10 uM relative to control; settings: read-out: GI; procedure, shortened: as §2
CAKI-1 = experiment: Antiproliferative activity against human CAKI-1 cells assessed as growth inhibition at 10 uM relative to control; settings: read-out: GI; procedure, shortened: as §1
[6] = read-out: LC50 (the source's name)

SMILES: CC/C(=C(\c1ccccc1)c1ccc(OCCN(C)C)cc1)c1ccccc1 [TAMOXIFEN]
- CC50 [1]: 2590 nM
- GI50 [2]: 1880 nM
- TGI [2]: 5.96 µM
- inhibition of growth at 10 µM (RPMI-8226): -28.3%
- inhibition of growth at 10 µM (OVCAR-8): 39.5%
- inhibition of growth at 10 µM (ACHN): 39.4%
- inhibition of growth at 10 µM (MDA-MB-231): 54.8%
- inhibition of growth at 10 µM (HCC 2998): 83.7%
- inhibition of growth at 10 µM (SF-295): 59.8%
- inhibition of growth at 10 µM (M14): -75%
- inhibition of growth at 10 µM (HOP-62): 56.9%
- inhibition of growth at 10 µM (HT-29): -11.2%
- inhibition of growth at 10 µM (Malme-3M): -67.5%
- GI50 [3]: 4.7 µM
- TGI [3]: 11.9 µM
- CC50 [3, 6]: 2780 nM
- inhibition of growth at 10 µM (HCT-15): 92.4%
- inhibition of growth at 10 µM (LOX IMVI): -43.9%
- inhibition of growth at 10 µM (OVCAR-4): 53.7%
- inhibition of growth at 10 µM (SK-MEL-2): 31.5%
- inhibition of growth at 10 µM (COLO 205): -89%
- growth inhibition (GI) (K562): inactive
- inhibition of growth at 10 µM (OVCAR-3): 47.1%
- growth inhibition (GI) (SF-539): inactive
- inhibition of growth at 10 µM (786-0): -41%
- inhibition of growth at 10 µM (A549): 50.2%
- inhibition of growth at 10 µM (SK-OV-3): 33.2%
- inhibition of growth at 10 µM (CCRF-CEM): 65.4%
- inhibition of growth at 10 µM (IGROV-1): 58.8%
- GI50 [4]: 2030 nM
- TGI [4]: 5.49 µM
- inhibition of growth at 10 µM (UACC-257): -64.3%
- inhibition of growth at 10 µM (TK-10): 48.1%
- inhibition of growth at 10 µM (SNB-75): 60.1%
- inhibition of growth at 10 µM (PC-3): 65.6%
- inhibition of growth at 10 µM (NCI-H322M): 34%
- GI50 [5]: 4.4 µM
- TGI [5]: 11.1 µM
- CC50 [5, 6]: 233 µM
- inhibition of growth at 10 µM (SW-620): 95.1%
- inhibition of growth at 10 µM (HCT-116): 73.8%
- inhibition of growth at 10 µM (NCI-H226): 7.5%
- inhibition of growth at 10 µM (NCI-H522): 53.4%
- inhibition of growth at 10 µM (UO-31): 59.7%
- inhibition of growth at 10 µM (MDA-MB-435): 62.2%
- inhibition of growth at 10 µM (SR): -18.9%
- inhibition of growth at 10 µM (BT-549): 30.2%
- inhibition of growth at 10 µM (NCI-H460): 97.6%
- inhibition of growth at 10 µM (HL-60(TB)): 60.4%
- growth inhibition (GI) (UACC-62): inactive
- inhibition of growth at 10 µM (A498): 35.9%
- inhibition of growth at 10 µM (SN12C): 52.3%
- inhibition of growth at 10 µM (CAKI-1): 70.9%
